# Activity calls are given as the source filed them. The calls are words filed in the database; no cut-off is given here.
# What was measured:
# Plasmodium falciparum [1] = test: Antiplasmodial activity after 48 hrs against chloroquine-sensitive Plasmodium falciparum NF54 by [3H]hypoxanthine uptake; format: functional, organism-based
# Summary of the method: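 Ring-stage cultures were synchronized with 5% d-sorbitol. At 0.5 to 1% parasitemia they were grown in multiwell plates (200 μl/well) across a range of concentrations, with chloroquine as positive control. After 48 h, [3H]hypoxanthine (0.7 μCi/well) was added and culture continued 48 h. Parasites were washed in PBS, dissolved in 3 N NaOH (37°C, 6 h) and counted by β-counter. IC50 reported as mean ± SEM.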
# Plasmodium yoelii [2] = test: Inhibition of hemozoin formation after 48 hrs in multi drug-resistant Plasmodium yoelii
# [3] = biological target: T1, Histidine-rich protein PFHRP-II (Plasmodium falciparum, UniProt P05227); test: Inhibition of hemozoin formation after 48 hrs in chloroquine-sensitive Plasmodium falciparum NF54; format: functional
# T1 sequence (P05227 whole entry): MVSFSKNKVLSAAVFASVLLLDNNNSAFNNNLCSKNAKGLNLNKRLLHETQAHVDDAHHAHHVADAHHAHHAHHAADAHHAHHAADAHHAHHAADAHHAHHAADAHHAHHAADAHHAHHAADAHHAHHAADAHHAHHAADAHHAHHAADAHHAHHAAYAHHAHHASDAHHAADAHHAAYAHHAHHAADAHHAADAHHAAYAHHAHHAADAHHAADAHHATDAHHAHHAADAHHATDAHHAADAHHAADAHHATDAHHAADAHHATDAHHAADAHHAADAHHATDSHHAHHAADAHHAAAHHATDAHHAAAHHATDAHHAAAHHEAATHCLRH
# Summary of the method: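 P. falciparum NF54 culture (5% parasitemia) was ring-synchronized with 5% d-sorbitol, then exposed to graded drug concentrations for 48 h. Parasites were freed with saponin, sonicated and washed with 2% SDS. The pellet was digested overnight at 37°C with proteinase K (2 μg/ml) in Tris/SDS/CaCl2 and treated with 6 M urea for 3 h. After further SDS washes, hemozoin was dissolved in 20 mM NaOH/2% SDS and read at 400 nm.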
# Heme = test: Binding affinity to heme by optical difference spectroscopy
# Summary of the method: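 Heme in 100 mM acetate buffer pH 5.2 at 25 ± 1°C, 1-cm quartz cell, was titrated with successive additions of compound (5 to 40 μM). Soret and difference spectra were recorded after each addition. KD came from a double-reciprocal plot of 1/ΔA362 against 1/[ligand]; mean ± SEM.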
# Plasmodium yoelii [4] = test: Antiplasmodial activity as decreased mitochondrial transmembrane potential after 1 hrs against multi drug-resistant Plasmodium yoelii trophozoite infected Swiss mice (Mus musculus) erythrocytes at 10 uM by JC1 uptake; format: functional, organism-based
# Plasmodium falciparum [5] = test: Antiplasmodial activity after 48 hrs against chloroquine-sensitive Plasmodium falciparum NF54 by [3H]hypoxanthine uptake in presence of mannitol; format: functional, organism-based
# Summary of the method: (§1)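 Cultures at 4% parasitemia received test compound at 40 μM for 48 h, plus the ·OH scavenger PBN (40 mM) or mannitol (10 mM). Growth was read as [3H]hypoxanthine incorporation, β-counting, n = 6, mean ± SEM.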
# Plasmodium falciparum [6] = test: Induction of oxidative stress as increased hydroxyl radical formation after 48 hrs in chloroquine-sensitive Plasmodium falciparum NF54 by fast blue BB assay; format: functional, organism-based
# Summary of the method: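 Ring/early-trophozoite culture (2% parasitemia) was grown 48 h with compound plus 20 μl of 25% DMSO as ·OH trap, re-dosed at each daily medium change; a parasite-only control had neither. Isolated parasites were lysed in water, and methanesulfinic acid from the DMSO–·OH reaction was extracted for quantitation.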
# Plasmodium falciparum [7] = test: Antiplasmodial activity as parasite growth after 24 hrs against chloroquine-sensitive Plasmodium falciparum NF54 infected human B+ erythrocytes at <40 uM 24 hrs preinfection by [3H]hypoxanthine uptake; format: functional, organism-based
# Summary of the method: (§2)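 Uninfected human B+ RBC at 5% hematocrit were preincubated 24 h in CRPMI with compound up to 40 μM; DMSO served as control. Cells were washed three times, then inoculated with trophozoite-rich parasitized RBC (4 to 5% parasitemia). After one intraerythrocytic cycle, [3H]hypoxanthine (0.7 μCi/well) was added for 24 h. Cells were filter-harvested and counted (cpm), n = 6.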
# Plasmodium falciparum [8] = test: Induction of oxidative stress as lipid peroxide formation after 48 hrs in chloroquine-sensitive Plasmodium falciparum NF54; format: functional, organism-based
# Summary of the method: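 Ring-synchronized culture (4% parasitemia) was treated 48 h, and parasites were isolated and lysed in PBS. Lysate was heated with TCA–thiobarbituric acid in 1 N HCl at 100°C for 15 min, cooled and centrifuged. A535 of the supernatant was read against a tetraethoxypropane standard, expressed as nmol/mg lysate protein.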
# Plasmodium falciparum [9] = test: Antiplasmodial activity after 48 hrs against chloroquine-sensitive Plasmodium falciparum NF54 by [3H]hypoxanthine uptake in presence of PBN; format: functional, organism-based; summary of the method: as §1
# Plasmodium yoelii [10] = test: Antiplasmodial activity as reduced parasitaemia at day 4 against multi drug-resistant Plasmodium yoelii infected BALB/c mice (Mus musculus) at 10 mg/kg intraperitoneal dose 6 hrs post infection and daily for 3 days by Giemsa stain; format: functional; set-up: scale not given: the % may be the effect or the level left
# Summary of the method: (§3)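 BALB/c mice (22 ± 2 g), five per group, infected intraperitoneally on day 0 with 10^5 parasitized RBC of P. yoelii resistant to chloroquine, mefloquine and halofantrine. Dosing was intraperitoneal in groundnut oil (0.2 ml), starting 6 h after inoculation and given once daily on days 0–3. Parasitemia was read on Giemsa thin smears on day 4. Group means gave % suppression [(C−T)/C]×100 against vehicle controls; α-β-arteether served as the positive control.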
# Plasmodium falciparum [11] = test: Antiplasmodial activity as increased heme accumulation after 48 hrs against chloroquine-sensitive Plasmodium falciparum NF54 at 10-100 uM by spectrophotometry; format: functional, organism-based
# Summary of the method: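 Cultures were exposed to a range of concentrations for 48 h, then pelleted and washed in PBS. Each pellet was solubilized in 1 ml concentrated formic acid. Heme was read at 398 nm (ε = 1.56 × 10^5 M−1 cm−1) and expressed as nmol/mg cell protein.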
# Plasmodium falciparum [12] = test: Induction of oxidative stress as decreased glutathione after 48 hrs in chloroquine-sensitive Plasmodium falciparum NF54 by TCA assay; format: functional, organism-based
# Summary of the method: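 Parasites at 4% parasitemia were treated 48 h, then isolated and sonicated in 20 mM ice-cold EDTA. The lysate was deproteinized with equal-volume 10% TCA, and the supernatant mixed with 0.8 M Tris-HCl pH 9 containing 20 mM DTNB. A412 was read against a GSH standard and expressed as % of control.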
# MCF7 [13] = test: Cytotoxicity against human MCF7 cells assessed as cell viability at 10 to 1000 uM after 24 hrs by MTT assay; format: cell-based; conditions: mcf7, 24 h
# Plasmodium falciparum [14] = test: Antiplasmodial activity as parasite invasion after 24 hrs against chloroquine-sensitive Plasmodium falciparum NF54 infected human B+ erythrocytes at <40 uM 24 hrs preinfection by [3H]hypoxanthine uptake; format: functional, organism-based; summary of the method: as §2
# Plasmodium falciparum [15] = test: Induction of oxidative stress as increased H2O2 formation after 48 hrs in chloroquine-sensitive Plasmodium falciparum NF54 by spectrofluorimetry; format: functional, organism-based
# Summary of the method: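 Parasites at 4% parasitemia were treated 48 h, then loaded 30 min with 10 μM 2′,7′-dichlorofluorescein diacetate. They were isolated and lysed by mild sonication at 4°C. Dichlorofluorescein fluorescence was read at ex 502/em 523 nm and expressed as intensity/mg lysate protein.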
# [16] = biological target: T2, Histidine-rich protein PFHRP-II (Plasmodium falciparum) (UniProt P05227); test: Inhibition of hemozoin formation after 48 hrs against chloroquine-sensitive Plasmodium falciparum NF54 at 10 to 100 uM by spectrophotometry; format: functional
# T2 sequence (whole entry): T1 sequence (P05227 whole entry)
# Summary of the method: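 Ring-synchronized culture (5% parasitemia, sorbitol) was treated 48 h across a concentration range. Parasites were saponin-isolated and sonicated, and the pellet washed in 2% SDS. It was digested with proteinase K (2 μg/ml, 37°C overnight), treated with 6 M urea for 3 h, and washed in SDS. Hemozoin was dissolved in 20 mM NaOH/2% SDS and read at 400 nm.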
# MCF7 [17] = test: Cytotoxicity against human MCF7 cells assessed as cell viability after 24 hrs by MTT assay; format: cell-based; conditions: MCF7, 24 h
# Plasmodium yoelii [18] = test: Antiplasmodial activity as reduced parasitaemia at day 4 against multi drug-resistant Plasmodium yoelii infected BALB/c mice (Mus musculus) at 50 mg/kg intraperitoneal dose 6 hrs post infection and daily for 3 days by Giemsa stain; format: functional; set-up: scale not given: the % may be the effect or the level left; summary of the method: as §3
# Plasmodium yoelii [19] = test: Antiplasmodial activity as reduced parasitaemia at day 4 against multi drug-resistant Plasmodium yoelii infected BALB/c mice (Mus musculus) at 25 mg/kg intraperitoneal dose 6 hrs post infection and daily for 3 days by Giemsa stain; format: functional; set-up: scale not given: the % may be the effect or the level left; summary of the method: as §3
# [20] = Selectivity index ratio of IC50 for human MCF7 cells to IC50 for chloroquine-sensitive Plasmodium falciparum NF54; format: functional
# Summary of the method: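 Selectivity index = MCF-7 MTT IC50 divided by P. falciparum NF-54 [3H]hypoxanthine-uptake IC50.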
# Plasmodium yoelii [21] = test: Antiplasmodial activity as reduced parasitaemia at day 4 against multi drug-resistant Plasmodium yoelii infected BALB/c mice (Mus musculus) at 100 mg/kg intraperitoneal dose 6 hrs post infection and daily for 3 days by Giemsa stain; format: functional; set-up: scale not given: the % may be the effect or the level left; summary of the method: as §3
SMILES,IC50 (Plasmodium falciparum [1]),IC50 (Plasmodium yoelii [2]),IC50 [3],Kd (Heme),Activity (Plasmodium falciparum [6]),Activity (Plasmodium falciparum [8]),Activity (Plasmodium falciparum [12]),Activity (MCF7 [13]),Activity (Plasmodium falciparum [15]),Activity [16],IC50 (MCF7 [17]),Activity (Plasmodium yoelii [18]),Activity (Plasmodium yoelii [19]),also measured
COc1ccc(C(Sc2ccc(C)cc2)c2ccccn2)cc1 (stereo not drawn),20 µM,,,,,,,,,,,,,
COc1ccc(C(Sc2ccc(C)cc2)c2cccnc2)cc1 (stereo not drawn),20 µM,20 µM,40 µM,12 µM,,,,,,,,,,
CCCCCC[C@H]1C(=O)O[C@H](C)[C@H](NC(=O)c2cccc(NC=O)c2O)C(=O)O[C@@H](C)[C@@H]1OC(=O)CC(C)C,,,,,,,,,,,,,,Activity (Plasmodium yoelii [4]): Active
COc1ccc(C(Sc2ccc3ccccc3c2)c2cccnc2)cc1 (stereo not drawn),4 µM,,,,Dose-dependent effect,Dose-dependent effect,Dose-dependent effect,Non-toxic,Dose-dependent effect,Dose-dependent effect,650 µM,85%,65%,Activity (Plasmodium falciparum [5]): inactive; Activity (Plasmodium falciparum [7]): inactive; Activity (Plasmodium falciparum [9]): inactive; Activity (Plasmodium yoelii [10]): 40%; Activity (Plasmodium falciparum [11]): Active; Activity (Plasmodium yoelii [4]): Active; Activity (Plasmodium falciparum [14]): inactive
COc1ccc(C(Sc2ccccc2C)c2cccnc2)cc1 (stereo not drawn),8 µM,26 µM,16 µM,26 µM,Dose-dependent effect,Dose-dependent effect,Dose-dependent effect,Non-toxic,Dose-dependent effect,Dose-dependent effect,1000 µM,50%,30%,Ratio IC50 [20]: 125; Activity (Plasmodium falciparum [7]): inactive; Activity (Plasmodium falciparum [11]): Active; Activity (Plasmodium yoelii [21]): 80%
COc1ccc(C(Sc2ccccc2)c2cccnc2)cc1 (stereo not drawn),5 µM,18 µM,11 µM,20 µM,Dose-dependent effect,Dose-dependent effect,Dose-dependent effect,Non-toxic,Dose-dependent effect,Dose-dependent effect,1000 µM,60%,30%,Ratio IC50 [20]: 200; Activity (Plasmodium yoelii [10]): 20%; %max (Plasmodium falciparum [11]): Active
COc1ccc(C(Sc2ccc(Cl)cc2)c2cccnc2)cc1 (stereo not drawn),12 µM,40 µM,40 µM,,,,,,,,,,,
COc1ccc(C(Sc2nc3ccccc3s2)c2cccnc2)cc1 (stereo not drawn),12 µM,40 µM,35 µM,14 µM,,,,,,,,,,

# Source: ChEMBL document CHEMBL1153556, “Antiplasmodial activity of [(aryl)arylsulfanylmethyl]Pyridine” (Antimicrob Agents Chemother, 2008)
